PLK1 kinase inh = human PLK1 kinase inhibitors, primary screen, biochemical, TR-FRET; recombinant PLK1 kinase, TR-FRET peptide phosphorylation; hit rate 0.53% among 97,000; inhibition, % at 10 µM; Serine/threonine-protein kinase PLK1 (Homo sapiens), P53350;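 active = inhibition of 50% or more in the single-concentration screen; inactive = inhibition below 50%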
Rev-RRE block = HIV-1 Rev-RRE binding inhibitors, primary screen, biochemical, FRET, protein-RNA interaction | AID 704, 2007 | inhibition, % at 8 µM | hit rate 0.79% among 97,000 | P05866 | Rev peptide-RRE RNA binding;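 active = inhibition above the screen-wide mean plus 3 SD, cut at about 35% in these data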
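Test system: labelled RRE RNA duplex and labelled Rev peptide. Times: 5 min compound–RNA preincubation, then 15 min with peptide, 25 °C. Doses: single-dose 8 µM. Measured by: FRET, excitation 480 nm, emission 540 nm donor and 671 nm acceptor. Measure: % inhibition of FRET ratio versus controls.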
PLAP activator = PLAP enzyme activators, biochemical, luminescence, HTS. Alkaline phosphatase, placental type (Homo sapiens), P05187. purified PLAP enzyme, luminescent substrate read-out; active compounds read high. activation fold at 20 µM. hit rate 1.2% among 96,000. AID 696, 2007; in the data active = activation fold above about 2
Plk1 PBD FP = Plk1 polo box domain binding inhibitors, primary screen, biochemical, fluorescence polarization | Serine/threonine-protein kinase PLK1 (Homo sapiens), P53350 | Plk1 PBD phosphopeptide binding | inhibition, %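 (tested at about 20 µM)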 | hit rate 0.13% among 97,000; in the data active = inhibition above about 34%, passing the limit was not always enough
LYP act = LYP phosphatase activators, primary screen, biochemical, DiFMUP fluorescence, 2 µM; recombinant LYP; 0 = plate median, 100 = signal doubled; activation, % at 2 µM; hit rate 0.11% among 96,000;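 active = activation at 2 µM above a set limit, the mean plus 5 SD, cut at about 37% in these data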
Target sequence (Q9Y2R2 whole entry, looked up): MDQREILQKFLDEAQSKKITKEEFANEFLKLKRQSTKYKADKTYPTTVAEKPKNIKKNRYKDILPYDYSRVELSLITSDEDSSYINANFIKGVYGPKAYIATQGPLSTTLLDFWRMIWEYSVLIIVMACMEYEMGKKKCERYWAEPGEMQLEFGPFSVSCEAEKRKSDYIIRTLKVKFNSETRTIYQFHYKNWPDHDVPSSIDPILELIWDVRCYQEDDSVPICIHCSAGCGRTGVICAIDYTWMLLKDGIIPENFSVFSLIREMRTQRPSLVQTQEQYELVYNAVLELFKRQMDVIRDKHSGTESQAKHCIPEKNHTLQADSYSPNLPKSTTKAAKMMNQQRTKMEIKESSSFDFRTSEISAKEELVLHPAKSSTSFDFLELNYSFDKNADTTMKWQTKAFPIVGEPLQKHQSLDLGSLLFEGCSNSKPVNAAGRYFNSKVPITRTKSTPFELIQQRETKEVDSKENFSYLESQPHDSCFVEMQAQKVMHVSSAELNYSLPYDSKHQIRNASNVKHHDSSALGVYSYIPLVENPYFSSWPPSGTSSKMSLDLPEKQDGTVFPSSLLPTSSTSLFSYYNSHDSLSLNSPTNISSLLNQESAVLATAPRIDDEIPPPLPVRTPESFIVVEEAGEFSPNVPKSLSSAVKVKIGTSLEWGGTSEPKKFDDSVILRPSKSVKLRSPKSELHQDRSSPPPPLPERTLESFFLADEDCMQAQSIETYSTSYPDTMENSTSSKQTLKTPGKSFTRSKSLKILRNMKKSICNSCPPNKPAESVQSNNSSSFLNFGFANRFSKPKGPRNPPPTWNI
PTPN22 inh 2 = PTPN22 phosphatase inhibitors, primary screen, biochemical, DiFMUP fluorescence, 2 µM. Tyrosine-protein phosphatase non-receptor type 22 (Homo sapiens), Q9Y2R2. recombinant LYP catalytic domain. inhibition, % at 2 µM. hit rate 0.21% among 96,000. AID 640, 2007;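 active = inhibition at 2 µM at or above a set limit, the screen mean plus 3 SD, cut at about 24% in these data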
Of the large screens only hits and unclear results are named; the others gave an inactive call; [ ] = dose if it differs, or a comment. A selection: hits, their analogues and other compounds. The true share with any hit is near 2.7%.

O=C(CN1CCOCC1)Nc1c2c(nc3ccccc13)N(Cc1ccccc1)CC2	none (no result: PLK1 kinase inh, Rev-RRE block, Plk1 PBD FP, LYP act, PTPN22 inh 2)
CCCCCn1nc(-c2ccccc2)c2nc3ccccc3nc21	Rev-RRE block 90.0[fluorescence artefact?]
CSCC[C@H](NC(=O)OC(C)(C)C)C(=O)N/N=C/c1c(C)[nH]c(=O)[nH]c1=O	PLAP activator 2.2
Oc1ccc(CN2CCCCC2)c2cccnc12	none (no result: PLAP activator)
CCC(CO)n1c(SCc2cc(=O)oc3cc(C)ccc23)nc2ccccc2c1=O (stereo not given)	PLAP activator 2.7
O=S1(=O)N=C(N2CCc3ccccc3C2)c2ccccc21	none
CCOc1ccc(N2C(=O)CS/C2=N/NC(=O)COc2ccc3ccccc3c2)cc1	none
CCCN=C(C)c1c(-c2ccccc2)[nH]n(-c2nc3ccccc3s2)c1=O	none
CN1CCc2c(sc3c2C(=O)NC(c2cn(Cc4ccccc4)c4ccccc24)N3)C1 (stereo not given)	Rev-RRE block 79
Cc1[nH]c(=O)[nH]c(=O)c1S(=O)(=O)N1CCN(c2ccccc2F)CC1	none
O=c1[nH]n2c(=O)c3c([nH]c2c1N=Nc1cccc(C(F)(F)F)c1)CCCC3	none (no result: PLAP activator)
COCc1cc(=O)[nH]c(Nc2nc(C)c3ccccc3n2)n1	none (no result: PLAP activator)
N#Cc1c(N)nc(SCc2ccncc2)c(C#N)c1-c1cccs1	none (no result: PLK1 kinase inh, Rev-RRE block, Plk1 PBD FP, LYP act, PTPN22 inh 2)
O=C(CCN1CCN(c2ccccc2)CC1)Nc1nccs1	PLK1 kinase inh 65
Nc1nc(SCc2c(Cl)cccc2Cl)n[nH]1	none
COCCn1c(Cc2ccccc2)nnc1SCc1nc2ccccc2c(=O)[nH]1	PTPN22 inh 2 28
Cc1cc(C)nc(NS(=O)(=O)c2ccc(NC(=S)NC(=O)C(C)C)cc2)n1	none (no result: PLAP activator)
CNC(=O)c1[nH]cnc1C(=O)Nc1ccccc1C	none (no result: PLAP activator)
N#CC1=C(N)SC(N)=C(C#N)C1c1cccc(Oc2ccccc2)c1	Rev-RRE block 80
Cc1cc(Nc2ccc(F)cc2C)n2ncnc2n1	none (no result: PLK1 kinase inh, Rev-RRE block, Plk1 PBD FP, LYP act, PTPN22 inh 2)
CN(C)/N=C/C=C1\CC/C(=C\c2ccc(Br)cc2)C1=O	Rev-RRE block 72
Cc1noc(/C=C/c2ccc(-c3ccccc3Cl)o2)c1[N+](=O)[O-]	Rev-RRE block 103[fluorescence artefact?]
CCCn1nc(-c2ccccc2)c2nc3ccccc3nc21	Rev-RRE block 94.1[fluorescence artefact?]
CC(=O)Nc1nc2n(n1)C(c1ccc(Cl)cc1)C=C(C)N2 (stereo not given)	none
Cc1ccc(-c2cc(NC(=O)CSc3n[nH]c(N)n3)n(-c3ccccc3)n2)cc1	PLAP activator 2.3
O=C(COc1cccc2ccccc12)NNC(=O)[C@@H]1CCCC[C@@H]1C(=O)O	PLAP activator 2
CNC(=S)NNC(=O)c1cccn(Cc2ccc(Cl)c(Cl)c2)c1=O	PTPN22 inh 2 69
O=C(CN1CCCCC1)Nc1nnc(-c2ccc([N+](=O)[O-])cc2)s1	none
Cc1cc(C)c(S(=O)(=O)N2CCC(C(=O)NCc3ccc(Cl)cc3Cl)CC2)c(C)c1	PLAP activator 2.4
Cc1cc(C)nc(NC2=NCC(=O)N2c2ccccc2)n1	PLAP activator 2.4
CCN1C(=O)C2(SC(NC(C)=O)=NN2C(C)=O)c2cc(C)ccc21 (stereo not given)	none
COc1ccc(N2CCN(CC(=O)Nc3nc4c(s3)CC(C)CC4)CC2)cc1 (stereo not given)	PLAP activator 2.9
CC1CN(S(=O)(=O)c2ccc(NC(=O)CCCN3C(=O)c4ccccc4C3=O)cc2)CC(C)O1 (stereo not given)	none
CCOc1ccc(N2C(=O)CS/C2=C(\C(Cl)=C(Cl)Cl)[N+](=O)[O-])cc1	PTPN22 inh 2 25.6
CN(C)c1ccc(/C=C(\C#N)C(=O)Nc2nc3c(s2)CCN(Cc2ccccc2)C3)cc1	Rev-RRE block 104[fluorescence artefact?]
O=C(NC1=NCCS1)C1Cc2ccccc2CN1C(=O)c1ccccc1 (stereo not given)	PLAP activator 2.1
COc1ccc(-c2nc(=S)[nH][nH]2)cc1	PLAP activator 2
O=C(NCc1ccc2c(c1)OCO2)c1cccc(C(=O)NCc2ccc3c(c2)OCO3)c1	none
c1cc2c3c(cccc3c1)C(N1CCN(C3=Nc4cccc5cccc3c45)CC1)=N2	Rev-RRE block 40.0 (no result: PLAP activator)
CCOC(=O)CC(=O)CSc1nc2cc(C)ccc2cc1C	none
CSC1=C(C#N)C(c2ccc(C(C)C)cc2)CC(=O)N1 (stereo not given)	PLK1 kinase inh 66 (no result: LYP act, PTPN22 inh 2)
CCOC(=O)NC1CCS(=O)(=O)C1 (stereo not given)	none
O=S(=O)(c1ccc2c(c1)OCCO2)N1CCC(n2nnc3cc(F)ccc32)CC1	none (no result: PLAP activator)
O=C(c1cc2ccccn2n1)N1CCN(Cc2ccccc2)CC1	PLK1 kinase inh 54 (no result: Rev-RRE block)
O=C(COc1cccc2ccccc12)NNC(=O)Nc1ccccc1	none
CCc1nnc(NS(=O)(=O)c2ccc(NC(=S)NC(=O)/C=C/c3ccc(C(C)C)cc3)cc2)s1	PTPN22 inh 2 33
COCc1[nH][nH]c(=O)c1C=Nc1ccccc1	PLAP activator 2
Cc1ccccc1S(=O)(=O)NNC(=O)C(=O)NNc1ccccn1	PLAP activator 2.4
Cc1cccc(C)c1OCCSc1n[nH]c(N)n1	PLAP activator 2
Cc1ccc(-c2cnc(NC(=O)CCC(=O)N3CCCCC3)n2C)cc1	none
COc1ccc(CNCc2cc3c(C(C)(C)C)nn(-c4ccccc4)c3[nH]c2=O)cc1	PLAP activator 2.5
CCN1CCN(C(=O)CN(C)S(=O)(=O)c2ccc(OC)c(C)c2)CC1	none
Cc1cc(C)nc(NC2=NCC(=O)N2c2ccccc2Br)n1	none (no result: PLAP activator)
Cc1cccc(OCCCCc2c(C)n[nH]c2C)c1C	PLAP activator 2.4
O=C1N/C(=N\N=C\c2cccnc2)SC1Cc1ccc(SC(F)F)cc1 (stereo not given)	PLAP activator 2.1
CC(=O)Nc1nc2n(n1)C(c1ccccc1)C=C(c1ccccc1)N2 (stereo not given)	PLAP activator 2.1
COCCCNc1c2c3c(cccc3[nH]c1=O)C(=O)c1ccccc1-2	Rev-RRE block 141[fluorescence artefact?]
COc1ccc(-c2nc(-c3cccs3)c(-c3cccs3)[nH]2)cc1OC	none
Cc1cccc2cc(CN(Cc3ccccc3)C(=O)N(C)C)c(=O)[nH]c12	none
COC(=O)c1ccc(C2c3c(n[nH]c3C)C(=O)N2c2ccc(C)cc2)cc1 (stereo not given)	PLAP activator 2.3
Cc1ccc(C(O)c2nc3ccccc3n2C(C)C)cc1 (stereo not given)	PLAP activator 2.6

Assay outcomes from PubChem.
